# Results collected from several papers.
# MTNR1A: Melatonin receptor type 1A (MTNR1A, Homo sapiens, UniProt P48039)
# Glucagon receptor: Glucagon receptor (Mus musculus, UniProt Q61606)
SMILES,target,read-out,action,method,EC50
COc1ccc(CSc2nnc(C3CC3)[nH]2)cc1,MTNR1A,cAMP,agonist,luciferase,2.96 nM
CC[C@H](C)[C@H](NC(=O)[C@H](CO)NC(=O)[C@H](Cc1ccc(O)cc1)NC(=O)[C@H](CC(=O)O)NC(=O)[C@H](CO)NC(=O)[C@@H](NC(=O)[C@H](Cc1ccccc1)NC(=O)[C@@H](NC(=O)CNC(=O)[C@H](CCC(=O)O)NC(=O)[C@H](C)NC(=O)[C@@H](N)Cc1ccc(O)cc1)[C@@H](C)O)[C@@H](C)CC)C(=O)N[C@@H](C)C(=O)N[C@@H](CCSC)C(=O)N[C@@H](CC(=O)O)C(=O)N[C@@H](CCCCN)C(=O)N[C@H](C(=O)N[C@@H](CCCNC(=N)N)C(=O)N[C@@H](CCC(N)=O)C(=O)N[C@@H](CCC(N)=O)C(=O)N[C@@H](CC(=O)O)C(=O)N[C@@H](Cc1ccccc1)C(=O)N[C@H](C(=O)N[C@@H](CC(N)=O)C(=O)N[C@@H](Cc1c[nH]c2ccccc12)C(=O)N[C@@H](CC(C)C)C(=O)N[C@@H](CC(C)C)C(=O)N[C@@H](C)C(=O)N[C@@H](CCC(N)=O)C(=O)N[C@@H](CCCNC(=N)N)C(=O)NCC(=O)N[C@@H](CCCCN)C(=O)N[C@@H](CCCCN)C(=O)N[C@@H](CO)C(=O)N[C@@H](CC(=O)O)C(=O)N[C@@H](Cc1c[nH]c2ccccc12)C(=O)N[C@@H](CCCCN)C(=O)N[C@@H](Cc1c[nH]cn1)C(=O)N[C@@H](CC(N)=O)C(=O)N[C@H](C(=O)N[C@H](C(=O)N[C@@H](CCC(N)=O)C(=O)O)[C@@H](C)O)[C@@H](C)CC)C(C)C)[C@@H](C)CC,Glucagon receptor,reporter gene,agonist,luciferase,> 1000 nM
COCC(CNC(C)=O)c1cccc2ccc(OC)cc12 (stereo not drawn),MTNR1A,cAMP,agonist,TR-FRET,21.4 nM
Clc1sccc1CNc1cccc(-c2nnc[nH]2)c1,MTNR1A,cAMP,agonist,luciferase,9300 nM
CC[C@H](C)[C@H](NC(=O)[C@H](Cc1ccccc1)NC(=O)[C@H](CCC(=O)O)NC(=O)[C@H](CCCCN)NC(=O)[C@H](C)NC(=O)[C@H](C)NC(=O)[C@H](CCC(N)=O)NC(=O)CNC(=O)[C@H](CCC(=O)O)NC(=O)[C@H](CC(C)C)NC(=O)[C@H](Cc1ccc(O)cc1)NC(=O)[C@H](CO)NC(=O)[C@H](CO)NC(=O)[C@@H](NC(=O)[C@H](CC(=O)O)NC(=O)[C@H](CO)NC(=O)[C@@H](NC(=O)[C@H](Cc1ccccc1)NC(=O)[C@@H](NC(=O)CNC(=O)[C@H](CCC(=O)O)NC(=O)[C@H](C)NC(=O)[C@@H](N)Cc1c[nH]cn1)[C@@H](C)O)[C@@H](C)O)C(C)C)C(=O)N[C@@H](C)C(=O)N[C@@H](Cc1c[nH]c2ccccc12)C(=O)N[C@@H](CC(C)C)C(=O)N[C@H](C(=O)N[C@@H](CCCCN)C(=O)NCC(=O)N[C@@H](CCCN=C(N)N)C(=O)NCC(=O)O)C(C)C,Glucagon receptor,reporter gene,agonist,luciferase,> 1000 nM
C#CCOCCOCCOCCOc1ccc2c3c1C1CCCC1N3CCNC2 (racemic),"5-hydroxytryptamine receptor 2C (HTR2C, Homo sapiens, UniProt P28335)",calcium signal,agonist,fluorescence,647 nM
Cc1cccnc1C(=O)Nc1ccc(N2C(=O)c3cccc(Cl)c3C2=O)c(Cl)c1,"Metabotropic glutamate receptor 1 (Grm1, Rattus norvegicus, UniProt P23385)",calcium signal,positive allosteric modulator,,367 nM
COc1cccc(CN2CCOc3ccc(OC)cc32)c1,MTNR1A,cAMP,agonist,luciferase,6.11 nM
COc1ccc2[nH]cc(CCNC(C)=O)c2c1I,MTNR1A,cAMP,agonist,TR-FRET,229 nM
